Series [1] has as its system Human immunodeficiency virus 1. In words: Antiviral activity against Human immunodeficiency virus 1 3B infected in MT4 cells assessed as protection against virus-induced cytopathic effect measured 5 days post infection by MTT assay. The conditions noted are these: MT4, 120 h. The class given is functional, organism-based. The method in brief: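 MT-4 cells resuspended at 6×10^5 cells/mL, infected with HIV-1 IIIB at 100-300 CCID50. Serial five-fold compound dilutions were run in triplicate wells. Viability was read by MTT reduction at 540 and 690 nm five days after infection, using the median OD of two or three wells. EC50 is the concentration giving 50% protection from viral cytopathicity.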
Background: Cytopathic effects are the visible damage that an infection or toxin causes in cultured cells.

Series [2] has as its system Human immunodeficiency virus 1. Briefly: Selectivity ratio of IC50 for HIV-1 BH10 reverse transcriptase RNase H activity to IC50 for recombinant HIV1 integrase strand transfer activity. The method in brief: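 Ratio of RNase H IC50 to IN IC50. The RNase H IC50 came from the gel-based cleavage assay. The IN IC50 came from an ELISA strand-transfer assay: biotinylated LTR U5 donor DNA on streptavidin plates, full-length recombinant IN added, compound for 5 min at room temperature, then target DNA for 30 min at 37 °C. Products were detected with HRP antibody, TMB and A450.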

Series [3] is described as follows: Cytotoxicity against human MT4 cells after 5 days by MTT assay. In kind it is cell-based. In outline: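 Mock-infected MT-4 cells at 6×10^5 cells/mL were set up in triplicate wells alongside the infected series, with serial five-fold compound dilutions. Viability was measured by MTT at 540 and 690 nm after five days, using the median OD of two or three wells. CC50 is the concentration reducing viability of mock-infected cells by 50%.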
Background: Tetrazolium dyes change colour on reduction, which living cells bring about.

Series [4] concerns the target Human immunodeficiency virus type 1 reverse transcriptase (Human immunodeficiency virus 1, UniProt Q72547). In words: Inhibition of HIV-1 BH10 reverse transcriptase RNase H activity expressed in Escherichia coli using [32P]-labeled template primer 31Trna/21P as substrate pretreated for 5 mins followed by substrate addition by polyacrylamide gel electrophoresis method. In outline: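 Wild-type HIV-1 BH10 RT (20-40 nM) was preincubated with compound for 5 min at 37 °C in 50 mM Tris-HCl pH 8.0, 50 mM NaCl, 5 mM MgCl2, 5% DMSO. Reaction was started with 25 nM 5'-32P-labeled 31Trna/21P and run 20 s at 37 °C. Cleavage products were resolved on denaturing PAGE and quantified by phosphorimaging. IC50 came from dose-response curves over 0.2-100 μM.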

The target of series [5] is Human immunodeficiency virus type 1 integrase (Human immunodeficiency virus 1, UniProt Q7ZJM1). Briefly: Inhibition of recombinant HIV1 integrase strand transfer activity using biotin-labeled double-stranded HIV-1 LTR U5 donor DNA substrate pretreated for 5 mins followed by substrate addition and measured after 30 mins by ELISA.

Results on 13 compounds are retold here after ChEMBL document CHEMBL4152319, “5-Hydroxypyrido[2,3-b]pyrazin-6(5H)-one derivatives as novel dual inhibitors of HIV-1 reverse transcriptase-associated ribonuclease H and integrase” (Eur J Med Chem, 2018).

Each structure is given as a SMILES string.

Sequence of Human immunodeficiency virus type 1 integrase (Q7ZJM1 whole entry): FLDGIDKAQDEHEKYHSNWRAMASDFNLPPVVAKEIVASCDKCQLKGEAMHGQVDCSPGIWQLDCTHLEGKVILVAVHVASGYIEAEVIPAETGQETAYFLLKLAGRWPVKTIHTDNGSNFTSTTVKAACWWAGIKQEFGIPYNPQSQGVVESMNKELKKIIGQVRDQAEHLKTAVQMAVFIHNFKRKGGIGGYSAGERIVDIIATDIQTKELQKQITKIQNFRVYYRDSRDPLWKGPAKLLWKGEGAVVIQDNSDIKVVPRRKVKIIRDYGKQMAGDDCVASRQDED

For `COC(=O)c1c(Nc2cccc(-c3ccc(C#N)cc3)c2)c2nccnc2n(O)c1=O`, in series [1], the EC50 is above 1.19 µM. Further, the Ratio IC50 in series [2] was determined as 0.24. Besides, in series [3], the midpoint of cytotoxicity, the CC50 at 120 h, lay at 1.19 µM. For the same compound, the IC50 in series [4] came to 5.56 µM; in series [5], 22.8 µM.

On to `Cc1nnc(C(=O)NC(C)(C)c2nc(C(=O)NCc3ccc(F)cc3)c(O)c(=O)n2C)o1`, for which the EC50 in series [1] was 0.0117 µM. Besides, the CC50 at 120 h in series [3] was above 56.2 µM.

Turning to `COC(=O)c1c(Nc2ccc(-c3cccc(C#N)c3)cc2)c2nccnc2n(O)c1=O`, in series [1], the EC50 is above 5.68 µM. In series [3], this compound came in with a CC50 at 120 h of 5.68 µM. Moreover, the IC50 is 13.3 µM in series [4] and above 25 µM in series [5].

Take `COC(=O)c1c(Nc2cccc(-c3ccc(OC)c(OC)c3)c2)c2nccnc2n(O)c1=O`: the EC50 in series [1] was above 1.32 µM. Moreover, the Ratio IC50 in series [2] came to 21.4. For the same compound, the CC50 at 120 h in series [3] amounted to 1.32 µM. The IC50 in series [4] amounted to 4.72 µM; in series [5], 0.22 µM.

On to `COC(=O)c1c(Nc2ccc(-c3ccc(OC)c(OC)c3)cc2)c2nccnc2n(O)c1=O`, for which the EC50 in series [1] is above 1.47 µM. Besides, in series [3], the CC50 at 120 h was determined as 1.47 µM. Moreover, the IC50 is 5.9 µM in series [4] and above 25 µM in series [5].

For the compound `COC(=O)c1c(Nc2cccc3ccccc23)c2nccnc2n(O)c1=O`, in series [1], the EC50 was above 1.38 µM. The compound also displayed a CC50 at 120 h in series [3] of 1.38 µM. The IC50 in series [4] was 4.3 µM; in series [5] it was above 25 µM.

For the compound `COC(=O)c1c(Nc2ccc(-c3cncnc3)cc2)c2nccnc2n(O)c1=O`, the EC50 in series [1] was above 8.04 µM. Further, the Ratio IC50 in series [2] was 2.17. Half-maximal cytotoxicity in series [3] (CC50 at 120 h) was put at 8.04 µM. The figures for the IC50 in series [4] and in series [5] were 3.24 µM and 1.49 µM, respectively.

Take `COC(=O)c1c(Nc2ccc3ccccc3c2)c2nccnc2n(O)c1=O`: in series [1], the concentration for a half-maximal effect (EC50) was above 7.15 µM. In addition, the Ratio IC50 in series [2] was 0.76. In series [3], the CC50 at 120 h is 7.15 µM. Further, the IC50 was found to be 5.11 µM in series [4] and 6.74 µM in series [5].

In the case of `COC(=O)c1c(Nc2ccc(-c3ccccc3)cc2)c2nccnc2n(O)c1=O`, in series [1], the EC50 was above 7 µM. The compound also displayed a CC50 at 120 h in series [3] of 7 µM. Further, the IC50 in series [4] was 5.25 µM; in series [5], above 25 µM.

For `COC(=O)c1c(Nc2cccc(-c3cncnc3)c2)c2nccnc2n(O)c1=O`, the EC50 in series [1] is above 5.89 µM. Moreover, the Ratio IC50 in series [2] worked out at 0.17. The compound also had a CC50 at 120 h in series [3] of 5.89 µM. For the same compound, the results for the IC50 in series [4] and in series [5] were 1.85 µM and 10.8 µM, respectively.

For the compound `COC(=O)c1c(Nc2ccc(-c3ccc(C#N)cc3)cc2)c2nccnc2n(O)c1=O`, the EC50 in series [1] was above 0.34 µM. For the same compound, in series [2], the Ratio IC50 came out at 1.5. The compound further gave a CC50 at 120 h in series [3] of 0.34 µM. Also, the results for the IC50 in series [4] and in series [5] were 1.77 µM and 1.18 µM, respectively.

In the case of `CC(C)c1ccc(O)c(=O)c(O)c1` [BETA-THUJAPLICINOL], the IC50 in series [4] stood at 2.5 µM.

For the compound `COC(=O)c1c(Nc2cccc(-c3cccc(C#N)c3)c2)c2nccnc2n(O)c1=O`, the EC50 in series [1] is above 1.16 µM. In addition, the Ratio IC50 in series [2] is 16.1. This compound also displayed a CC50 at 120 h in series [3] of 1.16 µM. Also, the figures for the IC50 in series [4] and in series [5] were 4.02 µM and 0.25 µM, respectively.

The EC50 is the concentration at which the effect is half-maximal. For orientation: CC50 means the concentration at which the toxic effect on the cells reaches its halfway point. Low readings indicate greater toxicity to the cells, high ones lower toxicity to the cells. By IC50 is commonly meant the midpoint of a concentration-inhibition curve.
